In ChEMBL document CHEMBL3120153, “Novel Quinoline-Based P2-P4 Macrocyclic Derivatives As Pan-Genotypic HCV NS3/4a Protease Inhibitors” (ACS Med Chem Lett, 2014):

Key:
[1] = target: NS3 protease (Hepatitis C virus subtype 1b, UniProt Q0ZMF1, A156T); test: Inhibition of Hepatitis C virus genotype 1b NS3/4A protease A156T mutant assessed as substrate cleavage using Ac-C(Eu)DDMEEAbu(COO)ASK(QSY7)-amide as substrate incubated for 30 mins prior to substrate addition by time-resolved fluorescence assay
[2] = Inhibition of Hepatitis C virus genotype 1b NS3/4A protease assessed as substrate cleavage using Ac-C(Eu)DDMEEAbu(COO)ASK(QSY7)-amide as substrate incubated for 30 mins prior to substrate addition by time-resolved fluorescence assay; set-up: species or system Hepatitis C virus subtype 1b
[3] = target: NS3 protease (Hepatitis C virus subtype 1b, UniProt Q0ZMF1, D168Y); test: Inhibition of Hepatitis C virus genotype 1b NS3/4A protease D168Y mutant assessed as substrate cleavage using Ac-C(Eu)DDMEEAbu(COO)ASK(QSY7)-amide as substrate incubated for 30 mins prior to substrate addition by time-resolved fluorescence assay
[4] = target: NS3 protease (Hepatitis C virus subtype 1b, UniProt Q0ZMF1, R155K); test: Inhibition of Hepatitis C virus genotype 1b NS3/4A protease R155K mutant assessed as substrate cleavage using Ac-C(Eu)DDMEEAbu(COO)ASK(QSY7)-amide as substrate incubated for 30 mins prior to substrate addition by time-resolved fluorescence assay
[5] = target: NS3 protease (Hepatitis C virus subtype 1b, UniProt Q0ZMF1, A156V); test: Inhibition of Hepatitis C virus genotype 1b NS3/4A protease A156V mutant assessed as substrate cleavage using Ac-C(Eu)DDMEEAbu(COO)ASK(QSY7)-amide as substrate incubated for 30 mins prior to substrate addition by time-resolved fluorescence assay
[6] = Inhibition of Hepatitis C virus genotype 3a NS3/4A protease assessed as substrate cleavage using Ac-C(Eu)DDMEEAbu(COO)ASK(QSY7)-amide as substrate incubated for 30 mins prior to substrate addition by time-resolved fluorescence assay; set-up: species or system Hepatitis C virus subtype 3a
[7] = tested on: Hepatitis C virus; test: Antiviral activity against Hepatitis C virus genotype 1b infected in HuH7 cells assessed as reduction in replicon RNA level after 72 hrs by TaqMan-based RT-PCR analysis in presence of 10% FBS; assay type: functional, organism-based, Hepacivirus hominis; conditions: Huh-7, 72 h
[8] = tested on: Hepatitis C virus; test: Antiviral activity against Hepatitis C virus genotype 3a infected in HuH7 cells assessed as reduction in replicon RNA level after 72 hrs by TaqMan-based RT-PCR analysis in presence of 10% FBS; assay type: functional, organism-based, Hepacivirus hominis; conditions: Huh-7, 72 h
[9] = AUC in rat at 5 mg/kg, po; assay type: ADME, organism-based; set-up: dose 5 mg/kg, route oral; conditions: plasma
Method in brief: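 Rats were dosed orally at 5 mg/kg, with the compound given in methyl cellulose vehicle.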

SMILES | IC50 [1] | IC50 [2] | IC50 [3] | IC50 [4] | IC50 [5] | IC50 [6] | EC50 [7] | EC50 [8] | AUC [9]
C=C[C@@H]1C[C@]1(NC(=O)[C@@H]1C[C@@H]2CN1C(=O)[C@H](C1CCCCC1)NC(=O)O[C@@H]1C[C@H]1CCCCCc1c(nc3ccccc3c1OCCCNC1CC(F)(F)C1)O2)C(=O)NS(=O)(=O)C1(C)CC1 | 0.53 nM | 0.01 nM | 0.32 nM | 0.18 nM | 0.38 nM | 2 nM |  |  | 
C=C[C@@H]1C[C@]1(NC(=O)[C@@H]1C[C@@H]2CN1C(=O)[C@H](C1CCCCC1)NC(=O)O[C@@H]1C[C@H]1CCCCCc1c(nc3ccccc3c1OC1CCN(C(=O)OC(C)(C)C)CC1)O2)C(=O)NS(=O)(=O)C1(C)CC1 | 21.1 nM | 0.16 nM | 13.5 nM | 1.31 nM | 14.5 nM | 191 nM |  |  | 
C=C[C@@H]1C[C@]1(NC(=O)[C@@H]1C[C@@H]2CN1C(=O)[C@H](C1CCCCC1)NC(=O)O[C@@H]1C[C@H]1CCCCCc1c(nc3ccccc3c1OC1CCN(CC)CC1)O2)C(=O)NS(=O)(=O)C1(C)CC1 | 0.91 nM | 0.03 nM | 0.21 nM | 0.11 nM | 0.66 nM | 0.41 nM | 0.53 nM | 5.2 nM | 2.3 µM·h
C=C[C@@H]1C[C@]1(NC(=O)[C@@H]1C[C@@H]2CN1C(=O)[C@H](C1CCCCC1)NC(=O)O[C@@H]1C[C@H]1CCCCCc1c(nc3ccccc3c1OC1CCN(CC3CC3)CC1)O2)C(=O)NS(=O)(=O)C1(C)CC1 | 0.42 nM | 0.01 nM | 0.11 nM | 0.03 nM | 0.27 nM | 0.3 nM | 0.73 nM | 13.5 nM | 2.8 µM·h
C=C[C@@H]1C[C@]1(NC(=O)[C@@H]1C[C@@H]2CN1C(=O)[C@H](C1CCCCC1)NC(=O)O[C@@H]1C[C@H]1CCCCCc1c(nc3ccccc3c1OC1CCN(CCOC)CC1)O2)C(=O)NS(=O)(=O)C1(C)CC1 | 1.96 nM | 0.02 nM | 0.15 nM | 0.18 nM | 1.46 nM | 1.32 nM |  |  | 
C=C[C@@H]1C[C@]1(NC(=O)[C@@H]1C[C@@H]2CN1C(=O)[C@H](C1CCCCC1)NC(=O)O[C@@H]1C[C@H]1CCCCCc1c(nc3ccccc3c1OC1CCN(CCOC(F)(F)F)CC1)O2)C(=O)NS(=O)(=O)C1(C)CC1 | 1.32 nM | 0.15 nM | 0.48 nM | 0.15 nM | 1.58 nM | 1.22 nM |  |  | 
C=C[C@@H]1C[C@]1(NC(=O)[C@@H]1C[C@@H]2CN1C(=O)[C@H](C1CCCCC1)NC(=O)O[C@@H]1C[C@H]1CCCCCc1c(nc3ccccc3c1OC1CCN(CCS(C)(=O)=O)CC1)O2)C(=O)NS(=O)(=O)C1(C)CC1 | 5.21 nM | 0.02 nM | 2.1 nM | 0.21 nM | 3.76 nM | 5.18 nM |  |  | 
C=C[C@@H]1C[C@]1(NC(=O)[C@@H]1C[C@@H]2CN1C(=O)[C@H](C1CCCCC1)NC(=O)O[C@@H]1C[C@H]1CCCCCc1c(nc3ccccc3c1OC1CCN(CC(F)(F)F)CC1)O2)C(=O)NS(=O)(=O)C1(C)CC1 | 26.1 nM | 0.4 nM | 12.9 nM | 3.4 nM | 27.2 nM | 104 nM |  |  | 
C=C[C@@H]1C[C@]1(NC(=O)[C@@H]1C[C@@H]2CN1C(=O)[C@H](C1CCCCC1)NC(=O)O[C@@H]1C[C@H]1CCCCCc1c(nc3ccccc3c1OC1CCN(CCF)CC1)O2)C(=O)NS(=O)(=O)C1(C)CC1 | 2.15 nM | 0.01 nM | 1.3 nM | 0.13 nM | 1.67 nM | 2.13 nM |  |  | 
C=C[C@@H]1C[C@]1(NC(=O)[C@@H]1C[C@@H]2CN1C(=O)[C@H](C1CCCCC1)NC(=O)O[C@@H]1C[C@H]1CCCCCc1c(nc3ccccc3c1OC1CCOCC1)O2)C(=O)NS(=O)(=O)C1(C)CC1 | 4.1 nM | 0.03 nM | 2.07 nM | 0.26 nM | 3.4 nM | 11 nM |  |  | 
C=C[C@@H]1C[C@]1(NC(=O)[C@@H]1C[C@@H]2CN1C(=O)[C@H](C1CCCCC1)NC(=O)O[C@@H]1C[C@H]1CCCCCc1c(nc3ccccc3c1OCCCNC1CCC1)O2)C(=O)NS(=O)(=O)C1(C)CC1 | 0.4 nM | 0.02 nM | 0.3 nM | 0.1 nM | 0.3 nM | 1.2 nM |  |  | 
C=C[C@@H]1C[C@]1(NC(=O)[C@@H]1C[C@@H]2CN1C(=O)[C@H](C1CCCCC1)NC(=O)O[C@@H]1C[C@H]1CCCCCc1c(nc3ccccc3c1OCCCN1CC(F)C1)O2)C(=O)NS(=O)(=O)C1(C)CC1 | 1.95 nM | 0.02 nM | 0.79 nM | 0.16 nM | 0.97 nM | 4.45 nM |  |  | 
C=C[C@@H]1C[C@]1(NC(=O)[C@@H]1C[C@@H]2CN1C(=O)[C@H](C1CCCCC1)NC(=O)O[C@@H]1C[C@H]1CCCCCc1c(nc3ccccc3c1OCCCN1CC(F)(F)C1)O2)C(=O)NS(=O)(=O)C1(C)CC1 | 3.75 nM | 0.03 nM | 2 nM | 0.5 nM | 1.3 nM | 7.55 nM |  |  | 
C=C[C@@H]1C[C@]1(NC(=O)[C@@H]1C[C@@H]2CN1C(=O)[C@H](C1CCCCC1)NC(=O)O[C@@H]1C[C@H]1CCCCCc1c(nc3ccccc3c1OCCCN1CCOCC1)O2)C(=O)NS(=O)(=O)C1(C)CC1 | 3.09 nM | 0.01 nM | 1.01 nM | 0.27 nM | 0.98 nM | 1.9 nM |  |  | 
C=C[C@@H]1C[C@]1(NC(=O)[C@@H]1C[C@@H]2CN1C(=O)[C@H](C1CCCCC1)NC(=O)O[C@@H]1C[C@H]1CCCCCc1c(nc3ccccc3c1OCCCN1CCN(C)CC1)O2)C(=O)NS(=O)(=O)C1(C)CC1 | 0.5 nM | 0.01 nM | 0.38 nM | 0.05 nM | 0.26 nM | 1.15 nM |  |  | 0.1 µM·h
C=C[C@@H]1C[C@]1(NC(=O)[C@@H]1C[C@@H]2CN1C(=O)[C@H](C(C)(C)C)NC(=O)O[C@@H]1C[C@H]1CCCCCc1c(nc3ccccc3c1O[C@H]1C[C@H]3CC[C@@H](C1)N3CCOC)O2)C(=O)NS(=O)(=O)C1(C)CC1 | 0.48 nM | 0.01 nM | 0.06 nM | 0.02 nM | 0.71 nM | 0.14 nM |  |  | 
C=C[C@@H]1C[C@]1(NC(=O)[C@@H]1C[C@@H]2CN1C(=O)[C@H](C(C)(C)C)NC(=O)O[C@@H]1C[C@H]1CCCCCc1c(nc3ccccc3c1O[C@H]1C[C@H]3CC[C@@H](C1)N3CC)O2)C(=O)NS(=O)(=O)C1(C)CC1 | 0.21 nM | 0.01 nM | 0.04 nM | 0.01 nM | 0.33 nM | 0.08 nM | 0.48 nM | 1.06 nM | 0.01 µM·h
C=C[C@@H]1C[C@]1(NC(=O)[C@@H]1C[C@@H]2CN1C(=O)[C@H](C1CCCCC1)NC(=O)O[C@@H]1C[C@H]1CCCCCc1c(nc3ccccc3c1O[C@H]1C[C@H]3CC[C@@H](C1)N3)O2)C(=O)NS(=O)(=O)C1(C)CC1 | 0.08 nM | 0.01 nM | 0.05 nM | 0.02 nM | 0.13 nM | 0.11 nM |  |  | 
C=C[C@@H]1C[C@]1(NC(=O)[C@@H]1C[C@@H]2CN1C(=O)[C@H](C(C)(C)C)NC(=O)O[C@@H]1C[C@H]1CCCCCc1c(nc3ccccc3c1O[C@@H]1C[C@H]3CC[C@@H](C1)N3CCOC)O2)C(=O)NS(=O)(=O)C1(C)CC1 | 1.25 nM | 0.02 nM | 1.45 nM | 0.28 nM | 0.86 nM | 4.7 nM |  |  | 
C=C[C@@H]1C[C@]1(NC(=O)[C@@H]1C[C@@H]2CN1C(=O)[C@H](C(C)(C)C)NC(=O)O[C@@H]1C[C@H]1CCCCCc1c(nc3ccccc3c1O[C@@H]1C[C@H]3CC[C@@H](C1)N3CC)O2)C(=O)NS(=O)(=O)C1(C)CC1 | 0.46 nM | 0.02 nM | 0.57 nM | 0.12 nM | 0.41 nM | 1.2 nM |  |  | 
C=C[C@@H]1C[C@]1(NC(=O)[C@@H]1C[C@@H]2CN1C(=O)[C@H](C1CCCCC1)NC(=O)O[C@@H]1C[C@H]1CCCCCc1c(nc3ccccc3c1O[C@H]1C[C@H]3CC[C@@H](C1)N3CCOC)O2)C(=O)NS(=O)(=O)C1(C)CC1 | 0.35 nM | 0.02 nM | 0.19 nM | 0.05 nM | 0.36 nM | 0.28 nM |  |  | 
